The test system of assay [1] is HEK 293T cells transfected with the empty vector. Kind of assay: [125I]Ang-. Format: binding, Human.
Assay [2] has as its system endothelial progenitor cells. To be noted: cells from sham or infarcted rodents; cited from earlier work.
A further assay deals with rat renal cortex. To be noted: cited from earlier work.
Another assay deals with megalin. To be noted: scavenger receptor megalin; cited from earlier work.
The subject of assay [3] is rabbit aortic smooth muscle cells. As to conditions: cited from earlier work.
For assay [4], the system named is HEK 293T cells transfected with the empty vector (mock). Put plainly: [3H]arachidonic acid. Format: cell-based, Human. As to conditions: Ang-(1-7) during 15 min, 37 °C. The procedure, abridged: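 They were washed with DMEM containing 2% BSA, then exposed to test peptide at 37 °C for the stated times. Supernatant radioactivity was counted, and total cellular radioactivity came from cells solubilized in 1 mol/L NaOH. Fractional release (% of total) was expressed as percent of unstimulated control (100%), mean ± SEM.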

Regarding Angiotensin-(1-7) [Ang-(1-7)], the “Ang-(1-7) binding” value in assay [1] (0.5 nmol/L [125I]Ang-(1-7), 4°C, 60 min) is reported as “undetectable”. In assay [1] (0.5 nmol/L [125I]Ang-(1-7), 4°C, 60 min, mean ± SEM), this substance came in with a total binding of 480±68 cpm. Moreover, the nonspecific binding in assay [1] (in the presence of 10 μmol/L unlabeled Ang-(1-7), mean ± SEM) was 395±87 cpm. Besides, the “Ang-(1-7)-induced proliferation of endothelial progenitor cells, responsiveness” value in assay [2] was “attenuation in responsiveness”. Moreover, the “Ang-(1-7) response, phosphatidylcholine biosynthesis” value in the assay with rat renal cortex was “decrease in Ang-(1-7) response”. The “binding and internalization by megalin” value with megalin is “binds and internalizes Ang-(1-7)”. Also, the “Ang-(1-7) response in releasing AA from tissue lipids and stimulating 6-keto-prostaglandin F1α production” value in assay [3] is listed as “decrease in Ang-(1-7) response”. Besides, the “[3H]AA release, mock cells” value in assay [4] is “no changes in [^3H]AA release”.

The values are drawn from paper PMC3141282 (Hypertension, 2011).
